Measurements: ChEMBL document CHEMBL1125582, “4-hydroxythiazole inhibitors of 5-lipoxygenase” (J Med Chem, 1991)
pIC50: −log10 of the molar value. The source made the active and inactive calls. The calls are words filed in the database; no cut-off is given here.

What was measured:
[1] = target: T1, Polyunsaturated fatty acid 5-lipoxygenase (Rattus norvegicus) (UniProt P12527); assay: The compound was tested for the in vitro inhibition of 5-lipoxygenase from the 20000 g supernatant of RBI-1 cells; NS indicates nonsignificant inhibition at 32 uM concentration; type: cell-based
T1 sequence (whole entry): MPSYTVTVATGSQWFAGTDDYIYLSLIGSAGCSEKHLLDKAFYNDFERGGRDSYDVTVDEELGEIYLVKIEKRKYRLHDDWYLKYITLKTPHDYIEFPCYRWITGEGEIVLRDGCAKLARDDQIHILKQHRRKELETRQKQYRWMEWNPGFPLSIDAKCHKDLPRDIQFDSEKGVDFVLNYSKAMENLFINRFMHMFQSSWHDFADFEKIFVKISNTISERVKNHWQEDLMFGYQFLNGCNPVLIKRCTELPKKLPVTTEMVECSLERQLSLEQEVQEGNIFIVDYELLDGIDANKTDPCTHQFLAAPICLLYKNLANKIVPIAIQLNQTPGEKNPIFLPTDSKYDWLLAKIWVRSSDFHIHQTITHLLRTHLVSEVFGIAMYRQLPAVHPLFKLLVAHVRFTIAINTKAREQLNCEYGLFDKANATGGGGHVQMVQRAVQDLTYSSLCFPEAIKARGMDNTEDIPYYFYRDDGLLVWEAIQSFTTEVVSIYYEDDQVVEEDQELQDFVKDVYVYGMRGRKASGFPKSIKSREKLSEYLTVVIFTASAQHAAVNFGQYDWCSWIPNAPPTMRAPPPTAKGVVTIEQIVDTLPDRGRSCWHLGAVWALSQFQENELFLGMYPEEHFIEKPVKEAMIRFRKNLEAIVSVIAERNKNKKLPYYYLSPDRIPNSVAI
In short: (§1)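 20000g supernatant of homogenized RBL-1 cells (7.5 × 10⁶ cell equiv/mL) preincubated 20 min at 37 °C with inhibitor or 2% Me₂SO vehicle in pH 6.8 BES/PIPES buffer with EDTA, NaCl, 0.7 mM CaCl₂. Reaction started with 66 μM [¹⁴C]arachidonic acid. [¹⁴C]-5-HETE counted by scintillation, corrected for [³H]-5-HETE recovery.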

[2] = target: T1, Polyunsaturated fatty acid 5-lipoxygenase (Rattus norvegicus); assay: The compound was tested for the in vitro inhibition of 5-lipoxygenase (5-lo) from the 20000 g supernatant of RBI-1 cells at a concentration of 30 uM; type: cell-based; in short: as §1
[3] = target: T2, Polyunsaturated fatty acid 5-lipoxygenase (Rattus norvegicus, UniProt P12527); assay: The compound was tested for the in vitro inhibition of 5-lipoxygenase from the 20000 g supernatant of RBI-1 cells; type: cell-based; in short: as §1
T2 sequence (P12527 whole entry): T1 sequence (whole entry)

[4] = target: T3, Arachidonate 12-lipoxygenase (Rattus norvegicus) (UniProt Q02759); assay: The compound was tested for the in vitro inhibition of platelet 12-lipoxygenase at a concentration of 100 uM
T3 sequence (whole entry): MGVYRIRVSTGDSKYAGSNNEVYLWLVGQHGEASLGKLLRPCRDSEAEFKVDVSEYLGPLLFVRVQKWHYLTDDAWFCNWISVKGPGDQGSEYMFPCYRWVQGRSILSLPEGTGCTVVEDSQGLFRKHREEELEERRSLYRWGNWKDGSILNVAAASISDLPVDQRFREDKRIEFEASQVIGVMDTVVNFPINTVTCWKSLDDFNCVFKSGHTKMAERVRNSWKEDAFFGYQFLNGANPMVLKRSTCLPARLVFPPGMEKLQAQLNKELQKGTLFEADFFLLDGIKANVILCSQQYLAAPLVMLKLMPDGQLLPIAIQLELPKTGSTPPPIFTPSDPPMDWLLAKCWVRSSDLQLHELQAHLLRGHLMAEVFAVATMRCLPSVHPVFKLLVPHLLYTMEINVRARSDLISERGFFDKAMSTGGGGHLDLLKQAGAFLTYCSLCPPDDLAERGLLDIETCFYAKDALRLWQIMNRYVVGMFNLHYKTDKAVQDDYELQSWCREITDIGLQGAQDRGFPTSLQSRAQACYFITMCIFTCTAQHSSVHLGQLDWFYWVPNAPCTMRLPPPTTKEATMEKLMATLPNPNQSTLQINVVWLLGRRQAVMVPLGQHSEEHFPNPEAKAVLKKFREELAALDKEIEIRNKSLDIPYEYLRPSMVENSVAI

[5] = target: T4, Polyunsaturated fatty acid 5-lipoxygenase (Homo sapiens, UniProt P09917); assay: The compound was tested for the inhibition of 5-lipoxygenase (5-lo) in human whole blood (HWBL); type: tissue-based
T4 sequence (P09917 whole entry): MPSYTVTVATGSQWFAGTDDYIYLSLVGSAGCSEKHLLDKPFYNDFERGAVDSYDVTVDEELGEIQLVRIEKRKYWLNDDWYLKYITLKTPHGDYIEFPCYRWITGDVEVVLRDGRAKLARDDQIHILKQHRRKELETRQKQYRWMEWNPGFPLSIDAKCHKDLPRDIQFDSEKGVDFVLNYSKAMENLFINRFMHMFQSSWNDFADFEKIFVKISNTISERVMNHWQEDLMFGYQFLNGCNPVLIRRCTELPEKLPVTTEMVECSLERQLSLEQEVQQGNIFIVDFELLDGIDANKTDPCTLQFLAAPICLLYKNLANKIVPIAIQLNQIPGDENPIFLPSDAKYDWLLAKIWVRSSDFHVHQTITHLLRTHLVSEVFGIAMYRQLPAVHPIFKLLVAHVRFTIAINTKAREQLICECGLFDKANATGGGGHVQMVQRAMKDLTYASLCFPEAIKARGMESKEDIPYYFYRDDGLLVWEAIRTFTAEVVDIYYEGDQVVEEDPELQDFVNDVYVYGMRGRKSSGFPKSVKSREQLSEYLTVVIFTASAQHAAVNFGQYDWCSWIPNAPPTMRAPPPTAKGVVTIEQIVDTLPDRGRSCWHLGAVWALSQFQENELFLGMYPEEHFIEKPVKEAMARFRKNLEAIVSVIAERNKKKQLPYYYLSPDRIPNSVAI
In short: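 Heparinized (20 units/mL) human blood preincubated 15 min at 37 °C with compound or vehicle. Challenged with A23187 in DMSO (final 50 μM) for 30 min, then chilled and centrifuged. Plasma extracted with 4 volumes methanol for at least 2 h at 3 °C. LTB₄ measured by RIA or EIA.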

[6] = tested on: cyclooxygenase (Ovis aries); assay: The compound was tested for the in vitro inhibition of Prostaglandin G/H synthase of sheep seminal vesicle at a concentration of 100 uM
[7] = tested on: 15-lipoxygenase (Glycine max); assay: The compound was tested for the in vitro inhibition of 15-lipoxygenase of soybean at a concentration of 100 uM; conditions: at 100 µM
[8] = target: T2, Polyunsaturated fatty acid 5-lipoxygenase; assay: In vitro inhibition of 5-lipoxygenase (5-lo) from the 20000 g supernatant of RBI-1 cells; type: cell-based
[9] = target: T2, Polyunsaturated fatty acid 5-lipoxygenase; assay: The compound was tested for the inhibition of 5-lipoxygenase (5-lo) in homogenized rat basophilic leukemia (RBL-1) cells; type: cell-based; in short: as §1
[10] = target: T2, Polyunsaturated fatty acid 5-lipoxygenase; assay: Inhibition of 5-lipoxygenase (5-lo) in intact rat polymorphonuclear leukocyte RPMNL
In short: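 Pleural PMNL from carrageenan-injected male Sprague-Dawley rats (200-250 g). Erythrocytes lysed with water, cells washed and held in HEPES/Earle's salts pH 7.0 with 1 mg/mL BSA. 5×10^6 cells preincubated 15 min at 37 °C with compound or DMSO (final 2%). Stimulated with A23187 (final 8.3 μM) for 10 min, stopped on ice. Methanol extracts assayed for LTB₄ by HPLC.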

[11] = tested on: cyclooxygenase (Ovis aries); assay: The compound was tested for the in vitro inhibition of Prostaglandin G/H synthase of sheep seminal vesicle at a concentration of 30 uM
[12] = target: T3, Arachidonate 12-lipoxygenase (Rattus norvegicus); assay: The compound was tested for the in vitro inhibition of platelet 12-lipoxygenase at a concentration of 30 uM
[13] = target: T1, Polyunsaturated fatty acid 5-lipoxygenase (Rattus norvegicus); assay: The compound was tested for the in vitro inhibition of 5-lipoxygenase (5-lo) from the 20000 g supernatant of RBI-1 cells measured at a concentration of 30 uM; type: cell-based; in short: as §1
[14] = target: T1, Polyunsaturated fatty acid 5-lipoxygenase (Rattus norvegicus); assay: The compound was tested for the in vitro inhibition of 5-lipoxygenase (5-lo) from the 20000 g supernatant of RBI-1 cells at a concentration of 32 uM; type: cell-based
In short: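 RBL-1 cell homogenate, 20000g supernatant (7.5 × 10⁶ cell equiv/mL), preincubated 20 min at 37 °C with inhibitor or 2% Me₂SO vehicle in pH 6.8 BES/PIPES/EDTA/NaCl/CaCl₂ buffer; reaction started with 66 μM [¹⁴C]arachidonic acid. [¹⁴C]-5-HETE counted by scintillation, corrected by [³H]-5-HETE recovery; percent reduction vs control, single 32 μM concentration.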

[15] = tested on: 15-lipoxygenase (Glycine max); assay: The compound was tested for the in vitro inhibition of 15-lipoxygenase of soybean at a concentration of 10 uM; conditions: at 10 µM

SMILES: Cc1sc(N)nc1O
- inhibition [1]: inactive

SMILES: CCOC(=O)c1sc(-c2ccccc2)nc1O
- inhibition [2]: 17%

SMILES: CN(O)C(=O)Cc1sc(-c2ccccc2)nc1O
- pIC50 [3]: 5.36

SMILES: Oc1nc(-c2ccc(F)cc2)sc1-c1ccccc1
- inhibition [4]: 0%
- pIC50 [5]: 6.33
- inhibition [6]: 20%
- inhibition [7]: 16%
- pIC50 [8]: 6.30

SMILES: CCCOC(=O)Oc1nc(-c2ccccc2)sc1CCC
- pIC50 [5]: 5.66
- pIC50 [8]: 5.48
- pIC50 [9]: 5.85

SMILES: COc1ccc(-c2nc(O)c(-c3ccccc3)s2)cc1
- inhibition [4]: 6%
- pIC50 [10]: 6.35
- pIC50 [5]: 5.62
- inhibition [6]: 25%
- inhibition [7]: 22%
- pIC50 [8]: 6.43

SMILES: Oc1nc(-c2ccccc2)sc1-c1ccccc1
- inhibition [11]: 47%
- inhibition [7]: 50%
- inhibition [12]: 12%

SMILES: Cc1sc(NN)nc1O
- inhibition [1]: inactive

SMILES: O=C1CSC(c2ccccc2)=N1
- inhibition [13]: 26%

SMILES: O=C(O)Cc1sc(-c2ccccc2)nc1O
- inhibition [2]: 24%

SMILES: O=C1CSC(c2cccnc2)=N1
- inhibition [13]: 8%

SMILES: COP(=O)(OC)Oc1nc(-c2ccccc2)sc1-c1ccccc1
- inhibition [14]: 14%

SMILES: Cc1nc(O)c(C)s1
- inhibition [1]: inactive

SMILES: Cc1sc(-c2ccccc2)nc1O
- inhibition [4]: 51%
- inhibition [11]: 32%
- inhibition [15]: 44%

SMILES: Oc1nc(-c2ccccc2)sc1CCc1ccccc1
- inhibition [4]: 3%
- inhibition [6]: 11%
- inhibition [7]: 34%

SMILES: Cc1sc(-c2ccc(-c3ccccc3)cc2)nc1O
- inhibition [2]: 40%

SMILES: COC(=O)c1ccc(-c2nc(O)c(C)s2)cc1
- inhibition [4]: 0%
- inhibition [11]: 6%
- inhibition [15]: 52%
